Here are results for 28 compounds from publication PMC5260863 (Journal of medicinal chemistry, 2016).

Structures are written as SMILES. Where “and” joins values, the source holds several entries; their conditions need not be identical. Equal entries are not always repeated.

Data set [1] relates to MV4–11 cells. Put plainly: MV4–11 EC50 analysis. In kind it is cell-based, human.
Data set [2] concerns MV4–11 cells. As to the kind of experiment: Western blot analysis of MV4–11 cells. In kind it is cell-based, human. To be noted: for AcHH3 and AcHH4 at varied doses: 6 hours. Summed up:
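Cells were seeded at 500k cells/mL in 6-well plates and pre-incubated 24 h. They were then exposed to test compound at 100 nM for 24 h, or at varied doses for 6 h. Pellets were lysed in RIPA (Tris, NaCl, EDTA, SDS, deoxycholate, Triton X-100), sonicated, spun 15 min at 4°C, then heated in β-mercaptoethanol/LDS at 90°C. Primary antibody ran overnight at 4°C. Bands were normalized to actin, n ≥ 2.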
Background: A western blot detects proteins with antibodies after separation by electrophoresis.

For another data set, the system named is HEK293 lysate. As to the kind of experiment: HEK293 lysate inhibition assay. In kind it is biochemical, human. To be noted: read-out: IC50 HEK293, mean of at least three experiments ± SEM.
The next data set concerns human PBMCs. Put plainly: Human peripheral blood mononuclear cell analysis. Format: cell-based.
Another data set deals with RPMI-8226 cells. Put plainly: Cell viability, CellTiter-Blue. In kind it is cell-based, human. As to conditions: even at mM concentrations. On the technique in general: Resazurin is reduced to fluorescent resorufin, in cell work by metabolically active cells.
Another data set deals with HEK293 cells. Put plainly: HEK293 EC50 analysis. As to conditions: 48 hours of treatment. Format: cell-based, human.
The next data set concerns HeLa cells. As to the kind of experiment: HeLa EC50 analysis. As to conditions: 48 hours of treatment. In kind it is cell-based, human.
A short description of data set [3]: ESI-LCMS glucuronidation assay. Format: in vitro ADME, human. As to conditions: 12 hours at 37°C; for glucuronidation in human liver microsomes with UDP Glucuronic acid: alamethicin, ESI-LCMS. Summed up:
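Pooled mixed-gender human liver microsomes at 250 µg/mL in 100 mM Tris HCl, pH 7.5. Alamethicin 1 µg/mL and MgCl2 5 mM (final), rocked 15 min at 4°C for pore formation. Test compound (5 mM stock) added with UDPGA (50 mM stock) or water, rocked 12 h at 37°C. Quenched with water/acetonitrile/formic acid 47:50:3, centrifuged 15000g. Supernatant analysed by reversed-phase ESI-LCMS TIC.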

Another data set concerns the target recombinant HDAC1 (Homo sapiens, UniProt Q13547). As to the kind of experiment: Recombinant HDAC Vmax study. Format: biochemical.
Another data set addresses recombinant HDAC3 (Homo sapiens, UniProt O15379). As to the kind of experiment: Recombinant HDAC Vmax study. In kind it is biochemical.

Sequence of recombinant HDAC1 (Q13547 whole entry): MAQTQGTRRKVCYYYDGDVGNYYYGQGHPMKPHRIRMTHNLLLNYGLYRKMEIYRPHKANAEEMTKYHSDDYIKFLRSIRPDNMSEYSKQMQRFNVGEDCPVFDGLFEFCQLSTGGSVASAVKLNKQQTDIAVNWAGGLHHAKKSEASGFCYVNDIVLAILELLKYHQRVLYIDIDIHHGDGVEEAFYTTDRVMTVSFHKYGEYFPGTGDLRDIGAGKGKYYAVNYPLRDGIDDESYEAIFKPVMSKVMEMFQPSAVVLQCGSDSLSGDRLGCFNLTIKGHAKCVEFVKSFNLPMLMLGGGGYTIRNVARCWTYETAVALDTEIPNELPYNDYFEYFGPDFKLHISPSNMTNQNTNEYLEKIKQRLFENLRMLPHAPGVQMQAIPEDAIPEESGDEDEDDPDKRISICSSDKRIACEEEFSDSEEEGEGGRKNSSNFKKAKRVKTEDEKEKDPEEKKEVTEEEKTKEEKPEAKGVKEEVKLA
Sequence of recombinant HDAC3 (O15379 whole entry): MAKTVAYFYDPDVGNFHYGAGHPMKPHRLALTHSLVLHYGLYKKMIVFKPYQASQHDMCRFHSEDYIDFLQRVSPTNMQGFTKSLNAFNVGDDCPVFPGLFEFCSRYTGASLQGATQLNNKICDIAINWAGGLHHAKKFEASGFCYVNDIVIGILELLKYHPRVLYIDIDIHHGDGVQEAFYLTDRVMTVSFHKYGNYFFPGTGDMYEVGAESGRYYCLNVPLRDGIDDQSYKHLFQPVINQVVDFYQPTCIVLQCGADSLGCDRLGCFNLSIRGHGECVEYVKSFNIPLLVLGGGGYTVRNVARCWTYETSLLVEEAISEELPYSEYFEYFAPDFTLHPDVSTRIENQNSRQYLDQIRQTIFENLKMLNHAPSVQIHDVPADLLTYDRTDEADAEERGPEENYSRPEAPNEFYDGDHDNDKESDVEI
Sequence of recombinant HDAC3 (Q9Y618 395-489 partner limits assumed): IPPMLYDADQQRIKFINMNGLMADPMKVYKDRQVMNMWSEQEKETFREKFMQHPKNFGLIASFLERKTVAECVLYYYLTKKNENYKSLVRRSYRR

The term IC50 denotes the point on the concentration scale where inhibition reaches its midpoint. As for `CC/C=N/NC(=O)c1ccc(CNC(=O)c2ccccc2)cc1` [2c, (E)-N-(4-(2-propylidenehydrazine-1-carbonyl)benzyl)benzamide], in the data set with MV4–11 cells [1] (doses as high as 250 µM, negative control), the “activity against MV4–11 cells” value is “no appreciable activity”. Besides, in the data set with MV4–11 cells [2] (100 nM, 24 hours), the “upregulation of Acetylated Histones H3 and H4 (AcHH3/AcHH4)” value (“upregulation … (AcHH3/AcHH4)” below) was “no appreciable ability to increase acetylation of histones H3 and H4”. For the same compound, in the data set with HEK293 lysate, the IC50 is more than 10000 nM. Turning to `CCNNC(=O)c1ccc(CNC(=O)c2ccccc2)cc1` [2l, N-(4-(2-ethylhydrazine-1-carbonyl)benzyl)benzamide], in the data set on HEK293 lysate, the IC50 was determined as 427 ± 110 nM. For `CCCCNNC(=O)c1cccnc1` [1d, N’-butylnicotinohydrazide], the IC50 in the data set on HEK293 lysate came to 4680 ± 909 nM. On the same count and under the same terms, for `CCCCNNC(=O)c1cc2ccccc2o1` [1b, N’-butylbenzofuran-2-carbohydrazide] the value was 1690 ± 38 nM; for `CCCCNNC(=O)c1cccc2ccccc12` [1j, N’-butyl-1-napthohydrazide], more than 10000 nM. Take `Cc1[nH]c2ccccc2c1CCNCc1ccc(/C=C/C(=O)NO)cc1` [Panobinostat, panobinostat, reference compound]: in the data set with human PBMCs (24 hours treatment), the “concentration at which toxicity toward PBMCs is displayed” value is recorded as 10 nM. Further, the “Acetylated Tubulin (AcTub) levels” value with MV4–11 cells [2] (100 nM, 24 hours, marker of HDAC6 inhibition) is on record as “the only inhibitor to raise Acetylated Tubulin (AcTub) levels at this concentration”. Turning to `CCCCNNC(=O)c1ccc(OC)cc1` [1a, N’-butyl-4-methoxybenzohydrazide], the IC50 with HEK293 lysate amounted to 727 ± 10.8 nM. With `CC(C)NNC(=O)c1ccc(CNC(=O)c2ccccc2)cc1` [2b, N-(4-(2-isopropylhydrazine-1-carbonyl)benzyl)benzamide], the IC50 with HEK293 lysate was more than 10000 nM.

Take `CCCCNNC(=O)c1ccc(Oc2ccccc2)cc1` [1c, N’-butyl-4-phenoxybenzohydrazide]: the IC50 in the data set on HEK293 lysate was determined as 1690 ± 298 nM. The same measure, in the same setting: for `CCCCNNC(=O)c1ccco1` [1g, N’-butylfuran-2-carbohydrazide] the value was more than 10000 nM.

As to `CCCNNC(=O)c1ccc(CNC(=O)/C=C/c2ccccc2)cc1` [3b, N-(4-(2-propylhydrazine-1-carbonyl)benzyl)cinnamamide], in the data set on RPMI-8226 cells, the “kill curve against RPMI-8226” value was “incomplete kill curves”. Besides, the “toxicity toward PBMCs compared to panobinostat” value with human PBMCs (24 hours treatment) is “superior toxicity (less PBMC killing) than panobinostat”. Moreover, the “killing of HEK293 cells” value in the data set with HEK293 cells is on record as “Neither 11, 2d, nor 3b display effective killing of this solid tumor cell line”. In addition, the “killing of HeLa cells” value with HeLa cells is on record as “Neither 1l, 2d, nor 3b display effective killing of this solid tumor cell line”. In addition, the “decrease in EC50 in MV4–11 cells compared to 2d” value with MV4–11 cells [1] (vs 2d) is listed as approximately 2.5 fold. Besides, the “upregulation … (AcHH3/AcHH4)” value in the data set on MV4–11 cells [2] (100 nM, 24 hours) is “higher upregulation of Acetylated Histones H3 and H4 (AcHH3/AcHH4) than vorinostat and entinostat”. Also, the “AcHH3 and AcHH4 at varied doses” value in the data set with MV4–11 cells [2] was “dose-dependent increase in AcHH3 and AcHH4”. Further, the “glucuronidation in human liver microsomes with UDP Glucuronic acid” value in data set [3] is “not readily glucuronidated”.

Take `CCCCCNNC(=O)c1ccc(CNC(=O)/C=C/c2ccccc2)cc1` [3d, N-(4-(2-pentylhydrazine-1-carbonyl)benzyl)cinnamide]: the half-maximal inhibitory concentration (IC50) with HEK293 lysate was 691 ± 54.7 nM. The same measure, in the same setting: for `O=C(NCc1ccc(C(=O)NNCC2CCC2)cc1)c1ccccc1` [2m, N-(4-(2-(cyclobutylmethyl)hydrazine-1-carbonyl)benzyl)benzamide] the value was 1880 ± 212 nM; for `O=C(NCc1ccc(C(=O)NNCC2CC2)cc1)c1ccccc1` [2g, N-(4-(2-(cyclopropylmethyl)hydrazine-1-carbonyl)benzyl)benzamide], 1620 ± 196 nM. Still for that read-out and setting: with `CCCCNNC(=O)CCc1ccccc1` [1h, N’-butyl-3-phenylpropanehydrazide] the figure was more than 10000 nM. Regarding `CCCCCCNNC(=O)c1ccc(CNC(=O)/C=C/c2ccccc2)cc1` [3e, N-(4-(2-hexylhydrazine-1-carbonyl)benzyl)cinnamamide], in the data set with HEK293 lysate, the IC50 was 1720 ± 139 nM. Regarding `CCCCCCNNC(=O)c1ccc(CNC(=O)c2ccccc2)cc1` [2j, N-(4-(2-hexylhydrazine-1-carbonyl)benzyl)benzamide], the IC50 in the data set with HEK293 lysate was determined as 550 ± 134 nM. Still for that read-out and setting: with `CCCCCCCNNC(=O)c1ccc(CNC(=O)c2ccccc2)cc1` [2h, N-(4-(2-heptylhydrazine-1-carbonyl)benzyl)benzamide] the figure was 2160 ± 896 nM. As to `CCCCNNC(=O)c1ccc(CNC(=O)c2ccccc2)cc1` [1l, N-(4-(2-butylhydrazine-1-carbonyl)benzyl)benzamide], the “killing of HEK293 cells” value with HEK293 cells was “Neither 11, 2d, nor 3b display effective killing of this solid tumor cell line”. For the same compound, in the data set with HeLa cells, the “killing of HeLa cells” value is on record as “Neither 1l, 2d, nor 3b display effective killing of this solid tumor cell line”. Besides, in the data set on MV4–11 cells [2] (100 nM, 24 hours), the “upregulation … (AcHH3/AcHH4)” value is “higher upregulation of Acetylated Histones H3 and H4 (AcHH3/AcHH4) than vorinostat and entinostat”. Moreover, the “AcHH3 and AcHH4 at varied doses” value in the data set with MV4–11 cells [2] was “dose-dependent increase in AcHH3 and AcHH4”.

As for `CCNNC(=O)c1ccc(CNC(=O)/C=C/c2ccccc2)cc1` [3a, N-(4-(2-ethylhydrazine-1-carbonyl)benzyl)cinnamide], the IC50 in the data set on HEK293 lysate worked out at 171 ± 34.2 nM.

With `O=C(NCc1ccc(C(=O)NNCCC(F)(F)F)cc1)c1ccccc1` [2f, N-(4-(2-(3,3,3-trifluoropropyl)hydrazine-1-carbonyl)benzyl)benzamide], the IC50 with HEK293 lysate amounted to 1230 ± 136 nM. Take `CCCCCCCCCCNNC(=O)c1ccc(CNC(=O)c2ccccc2)cc1` [2k, N-(4-(2-decylhydrazine-1-carbonyl)benzyl)benzamide]: the IC50 in the data set on HEK293 lysate was more than 10000 nM. Turning to `O=C(CCCCCCC(=O)Nc1ccccc1)NO` [vorinostat, reference compound], at recombinant HDAC1, the “mode of inhibition, HDAC1 (Lineweaver-Burke plot)” value is “competitive inhibition”. Also, the “mode of inhibition, HDAC3 (Lineweaver-Burke plot)” value on recombinant HDAC3 is reported as “competitive inhibition”. Besides, the “glucuronidation in human liver microsomes with UDP Glucuronic acid” value in [3] is given as “presence of the o-glucuronidated metabolite”. Turning to `CCCCCCCCNNC(=O)c1ccc(CNC(=O)c2ccccc2)cc1` [2i, N-(4-(2-octylhydrazine-1-carbonyl)benzyl)benzamide], the half-maximal inhibitory concentration (IC50) in the data set with HEK293 lysate was more than 10000 nM. Consider `CCCCNNC(=O)/C=C/c1ccccc1` [1i, N’-butylcinnamohydrazide], for which the IC50 in the data set with HEK293 lysate was 1440 ± 86.1 nM.

Regarding `CCCCNNC(=O)c1cccs1` [1f, N’-butylthiophene-2-carbohydrazide], the IC50 in the data set on HEK293 lysate was determined as 3460 ± 669 nM. Take `CCCNNC(=O)c1ccc(CNC(=O)c2ccccc2)cc1` [2d, N-(4-(2-propylhydrazine-1-carbonyl)benzyl)benzamide]: the “toxicity toward PBMCs compared to panobinostat” value in the data set with human PBMCs (24 hours treatment) is “superior toxicity (less PBMC killing) than panobinostat”. Besides, the “less toxicity toward PBMCs than 3b” value with human PBMCs (vs 3b, until the high micromolar range) is 10 fold and ~ 10 fold. For the same compound, the “killing of HEK293 cells” value with HEK293 cells is “Neither 11, 2d, nor 3b display effective killing of this solid tumor cell line”. Also, the “mode of inhibition, HDAC1 (Lineweaver-Burke plot)” value at recombinant HDAC1 is listed as “mixed inhibition”. In addition, in the data set on HeLa cells, the “killing of HeLa cells” value is “Neither 1l, 2d, nor 3b display effective killing of this solid tumor cell line”. The “upregulation … (AcHH3/AcHH4)” value in the data set on MV4–11 cells [2] (100 nM, 24 hours) was “higher upregulation of Acetylated Histones H3 and H4 (AcHH3/AcHH4) than vorinostat and entinostat”. Besides, the “AcHH3 and AcHH4 at varied doses” value in the data set with MV4–11 cells [2] is “dose-dependent increase in AcHH3 and AcHH4”. For the same compound, the “metabolites in human liver microsomes” value in [3] (with and without UDPGA, no NADPH added) is “Neither vessel contained any detectable metabolites other than parent compound”. Take `C/C=C/CNNC(=O)c1ccc(CNC(=O)c2ccccc2)cc1` [2a, (E)-N-(4-(2-(but-2-en-1-yl)hydrazine-1-carbonyl)benzyl)benzamide]: in the data set on HEK293 lysate, the IC50 was more than 10000 nM.
